# According to PubChem BioAssay:
# Activity calls are given as the source filed them.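 The calls were made as follows, unless noted: active = fluorescence slope after compound addition differing from the mean of all tested samples at 99.7% confidence, mostly higher but some lower; inactive = the rest.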
# Columns and labels:
# [1] = inhibitors of TNFa-induced NFkB p65 translocation, primary screen, imaging, HUVEC, MLSMR starter and 10KST1 sets (AID 438;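 active = inhibition above 20% together with a positive visual image hit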;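 also: compound added about 3h40 before a 20 min TNFalpha stimulation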;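 as to inhibition: signal is the nuclear over cytoplasmic p65 intensity ratio per well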); conditions: HUVEC TNFa-induced p65 nuclear translocation; cell count: measured here: nuclei count (cytotoxicity indicator), at 2.08 µM; inhibition: at 2 µM, stronger effect = higher value, 0% TNFa-plus-vehicle, 100% no-TNFa wells
# [2] = reduction of polyQ htt aggregates in cells – imaging, exon1htt(103Q)mCFP cells, high-content imaging, primary screen (AID 483;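 active = visual image review flags a hit and inhibition of aggregation exceeds 20%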;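 also: compound exposure lasted 3 days before fixation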;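 as to nuclei count: percent of the per-plate median nuclei count of sample wells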); conditions: exon1htt(103Q)mCFP cell line, aggregate imaging, at 2 µM; inhibition of aggregation: stronger effect = higher value; nuclei count: measured here: cell count, toxicity
# [3] = endothelial E-selectin expression blockers – imaging, HUVEC, immunofluorescence, MLSMR starter and 10KST1 sets, primary screen (AID 487;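 active = visually confirmed hit in the image check and inhibition above 20%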;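 as to inhibition: signal is fraction of cell area covered by stained E-selectin grains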;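 as to nuclei count: 100% = median nuclei count of all wells on the same plate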); conditions: HUVEC TNFalpha-induced E-selectin immunofluorescence imaging, at 2 µM; inhibition: stronger effect = higher value; nuclei count: measured here: cell number, toxicity
# [4] = target: Voltage-gated potassium channel subunit beta-2 (Rattus norvegicus) (UniProt P62483); assay: inhibitors of rat Kvbeta2 reductase activity – biochemical, NADPH fluorescence, primary screen (AID 622;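 active = fluorescence slope higher than the sample average by over 3 SD, cut at about -0.22 in these data, passing the limit was not always enough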;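 also: slope of raw intensity against log time taken from 70 to 1610 s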); conditions: recombinant KvBeta, 4-cyanobenzaldehyde reduction, at 10 µM, stronger effect = higher value
# [5] = target: Voltage-gated potassium channel subunit beta-2 (Rattus norvegicus) (UniProt P62483); assay: enhancers of rat Kvbeta2 NADPH turnover – biochemical, NADPH fluorescence, primary screen (AID 623;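 active = NADPH fluorescence slope more negative than the mean of all samples by about 3 SD, 99.7% confidence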;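 also: fluorescence intensity change per second fitted from 20 to 320 s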); conditions: Recombinant KvBeta, NADPH fluorescence decrease slope, 10 min; at 10 µM; stronger effect = lower value
# [6] = target: Muscarinic acetylcholine receptor M4 (Homo sapiens) (UniProt P08173); assay: M4-linked GIRK flux change, two-sided – cell-based, HEK293 M4/GIRK, thallium flux, BTC-AM, M4 allosteric agonist project, primary screen (AID 625); conditions: at 10 µM, actives lie on both sides;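 also: thallium influx through GIRK channels coupled to M4 in HEK293 cells with BTC-AM dye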
# Summary of the method: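 Material: HEK293 cells with M4 receptor and GIRK channels; Times: cells overnight at 37 °C, BTC-AM loading 1 h, reads 2 min total; Technique: kinetic BTC-AM fluorescence sampled at 1 Hz, 10 s pre-addition baseline; Read-out basis: slope over 15–24 s of trace normalized to starting intensity; Controls: carbachol positive, DMSO negative.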
# [7] = blockers of RIG-like receptor reporter activation – cell-based, Sendai virus stimulus, luciferase, 10K MLSCN set, TLR/RLR signaling modifier project, primary screen (AID 602276;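 active = inhibition at or above 50% at 10 µM; inactive = inhibition below 50%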;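 also: firefly luciferase from ISG56 promoter only with Renilla not read in this screen; 0% = Sendai virus plus DMSO and 100% = medium plus DMSO without virus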); conditions: HEK293 RL24 IRF3 luciferase reporter, at 10 µM, stronger effect = higher value
# [8] = TLR3 IRF3 reporter activation blockers – cell-based, poly I:C stimulus, luciferase, 10K MLSCN set, primary screen (AID 602277;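 active = inhibition of the reporter signal at or above 50%; inactive = inhibition below 50%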); conditions: HEK293-TLR3 RL24 IRF3 luciferase reporter, at 10 µM, stronger effect = higher value
# Muscarinic acetylcholine receptor M4 (Homo sapiens), sequence (P08173 whole entry, looked up): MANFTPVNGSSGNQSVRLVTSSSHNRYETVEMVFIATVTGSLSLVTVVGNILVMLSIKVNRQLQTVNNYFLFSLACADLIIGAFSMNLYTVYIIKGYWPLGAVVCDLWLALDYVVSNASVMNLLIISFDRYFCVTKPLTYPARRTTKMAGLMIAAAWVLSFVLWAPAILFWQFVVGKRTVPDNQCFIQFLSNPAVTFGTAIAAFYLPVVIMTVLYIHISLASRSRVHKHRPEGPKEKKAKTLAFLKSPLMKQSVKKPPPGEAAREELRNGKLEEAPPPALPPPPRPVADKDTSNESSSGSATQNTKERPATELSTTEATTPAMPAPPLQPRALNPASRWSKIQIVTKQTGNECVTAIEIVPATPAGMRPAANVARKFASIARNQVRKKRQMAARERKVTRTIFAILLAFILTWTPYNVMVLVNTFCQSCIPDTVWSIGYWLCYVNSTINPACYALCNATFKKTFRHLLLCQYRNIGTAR
# Voltage-gated potassium channel subunit beta-2 (Rattus norvegicus), sequence (P62483 whole entry, looked up): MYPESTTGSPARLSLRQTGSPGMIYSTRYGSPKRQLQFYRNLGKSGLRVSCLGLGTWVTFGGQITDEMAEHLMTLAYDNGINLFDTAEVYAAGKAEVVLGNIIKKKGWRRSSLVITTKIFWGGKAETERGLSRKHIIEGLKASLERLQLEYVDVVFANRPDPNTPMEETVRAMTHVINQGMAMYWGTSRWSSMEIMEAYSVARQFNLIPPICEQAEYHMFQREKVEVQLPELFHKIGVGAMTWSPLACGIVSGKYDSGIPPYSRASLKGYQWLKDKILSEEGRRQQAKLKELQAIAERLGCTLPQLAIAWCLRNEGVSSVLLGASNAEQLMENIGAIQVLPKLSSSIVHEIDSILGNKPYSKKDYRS
Structure (SMILES),cell count [1],inhibition [1],inhibition of aggregation [2],nuclei count [2] [%],inhibition [3],nuclei count [3] [%],fluorescence slope [4],NADPH fluorescence slope [5],fluorescence slope [6],inhibition [7],inhibition [8]
COc1ccc(CNC(=O)Cn2nc(C(F)(F)F)c3c2CCC3)cc1,620,-13.3% (inactive),-8% (inactive),103,-56.6% (inactive),116,-0.396 (inactive),-9.3e-05 (inactive),0.00662 (inactive),6.68% (inactive),19.7% (inactive)
COc1ccc2oc(C)c(C(=O)Cn3ccnc3)c2c1,488,-7.3% (inactive),22.7% (inactive),54.3,-16% (inactive),108,-0.578 (inactive),-1.5e-05 (inactive),0.00618 (inactive),-26.4% (inactive),-28.5% (inactive)
O=C(Cc1cccs1)Nc1ccccc1C(=O)O,365,2.6% (inactive),13.3% (inactive),99.5,-7.6% (inactive),113,-0.524 (inactive),-3.3e-05 (inactive),0.00502 (inactive),-8.52% (inactive),-27.9% (inactive)
COc1ccc(N2C(=O)CC(NC3CC3)C2=O)cc1 (stereo not drawn),416,9.4% (inactive),0.9% (inactive),108,7.7% (inactive),110,-0.577 (inactive),1.5e-05 (inactive),0.00561 (inactive),16.4% (inactive),24% (inactive)
CCOC(=O)c1cc(-c2ccc3c(c2)OCO3)nc2onc(C)c12,402,3.7% (inactive),21.3% (inactive),64.3,-64.2% (inactive),106,-0.00965 (inactive),-7.8e-06 (inactive),0.00537 (inactive),-6.27% (inactive),-18.4% (inactive)
CCN(CC)C(=O)CSc1nc2ccc(NC(=O)CSc3nccn3C)cc2s1,729,-2.4% (inactive),-36.9% (inactive),116,19.3% (inactive),94.3,-0.577 (inactive),-1.3e-05 (inactive),0.00661 (inactive),-9.79% (inactive),-19.1% (inactive)
COc1ccccc1C(=O)N1CCCC(c2nc(-c3cc(OC)c(OC)c(OC)c3)no2)C1 (stereo not drawn),307,0.5% (inactive),-0.4% (inactive),120,19.1% (inactive),100,-0.474 (inactive),-3.6e-05 (inactive),0.0058 (inactive),12.4% (inactive),16.1% (inactive)
CC(C)OC(=O)CSc1nnc(Cc2ccccc2)n1Cc1ccco1,726,28.5% (active),-13% (inactive),106,44% (inactive),100,-0.419 (inactive),-2.4e-05 (inactive),0.0048 (inactive),10.9% (inactive),6.75% (inactive)
CCn1cc(C(=O)N2CCN(C(=O)c3ccco3)CC2)c2cc(OC)c(OC)cc2c1=O,235,-2.3% (inactive),-10% (inactive),105,-55.5% (inactive),121,-0.515 (inactive),8.7e-05 (inactive),0.00709 (inactive),13.9% (inactive),15.4% (inactive)
O=C(Cc1ccsc1-c1ccccc1)NO,483,-1.2% (inactive),11.3% (inactive),76,44.1% (inactive),57.7,-0.46 (inactive),-3.2e-05 (inactive),0.00508 (inactive),17.8% (inactive),11.3% (inactive)
CCOC(=O)COc1ccc(S(=O)(=O)N2CCc3ccccc3C2)cc1,447,3.3% (inactive),-59% (inactive),58.4,-5.1% (inactive),96,-0.555 (inactive),-4.9e-05 (inactive),0.00522 (inactive),19.6% (inactive),23.3% (inactive)
O=C(NCCCN1CCOCC1)C1CC(=O)N(CCc2ccccc2)C1 (stereo not drawn),295,-1% (inactive),0.4% (inactive),104,-88% (inactive),117,-0.545 (inactive),1.7e-05 (inactive),0.00479 (inactive),15.2% (inactive),22.3% (inactive)
O=S(=O)(c1ccc(OCC(O)CN2CCN(c3ccccc3)CC2)cc1)N1CCOCC1 (stereo not drawn),603,-34.9% (inactive),-19.9% (inactive),104,-19.7% (inactive),108,-0.214 (inactive),-1.7e-05 (inactive),0.00626 (inactive),13.5% (inactive),-5.1% (inactive)
Cc1cccc(N(CC(N)=O)S(C)(=O)=O)c1C,369,-5.2% (inactive),6.8% (inactive),100,-129% (inactive),122,-0.551 (inactive),-0.000105 (inactive),0.00412 (inactive),11% (inactive),14.1% (inactive)
O=C(COc1ccccc1)NCCSCc1ccco1,599,-59.2% (inactive),-13.8% (inactive),115,-71.2% (inactive),116,-0.271 (inactive),-2e-05 (inactive),0.00726 (inactive),-1.72% (inactive),-10.5% (inactive)
CCC(C)NC(=O)C1(C)CCC(=O)N1Cc1ccccc1OC (stereo not drawn),406,-14.1% (inactive),-3.9% (inactive),105,-15.7% (inactive),93.9,-0.512 (inactive),0.000141 (inactive),0.00751 (inactive),12.9% (inactive),22.5% (inactive)
C=CCOc1ccc(/C(O)=C2\C(=O)C(=O)N(CCOC)C2c2cccnc2)cc1 (stereo not drawn),640,3.4% (inactive),14.8% (inactive),105,4% (inactive),101,-0.336 (inactive),-4.4e-05 (inactive),0.00592 (inactive),6.88% (inactive),15.7% (inactive)
O=C(CSc1ncnc2sc3c(c12)CCCCC3)NCc1ccco1,354,-5.1% (inactive),-11.3% (inactive),93.9,-196% (inactive),128,-0.472 (inactive),-1.4e-05 (inactive),0.0063 (inactive),17.7% (inactive),35.5% (inactive)
O=C(Cc1ccc(S(=O)(=O)N2CCCC2)s1)Nc1nc2c(s1)CCCC2,577,22.2% (inactive),25.3% (inactive),94.3,18.1% (inactive),71.4,-0.574 (inactive),-5.6e-05 (inactive),0.00565 (inactive),-11% (inactive),-53.9% (inactive)
Cc1cccc2cc(CN(Cc3nnnn3C3CCCC3)C3CCCCC3)c(=O)[nH]c12,349,5.8% (inactive),-3.3% (inactive),99.1,-44% (inactive),106,-0.466 (inactive),4.8e-05 (inactive),0.00597 (inactive),7.22% (inactive),21.3% (inactive)
CS(=O)(=O)N1CCN(CC2CC3C=CC2C3)CC1 (stereo not drawn),367,-3% (inactive),-5.6% (inactive),94.8,-18.9% (inactive),123,-0.199 (inactive),-2e-05 (inactive),0.00684 (inactive),14.1% (inactive),25.1% (inactive)
Nc1nnc(Cc2ccc(Cl)cc2)s1,331,7.5% (inactive),-4.2% (inactive),92.7,-130% (inactive),115,-0.483 (inactive),-7.5e-05 (inactive),0.00532 (inactive),11.6% (inactive),13% (inactive)
O=C(CN1CCN(C(=O)c2ccccc2)CC1)Nc1ncc(Br)cc1Br,622,7.6% (inactive),-6.8% (inactive),95.9,2.6% (inactive),99.9,-0.45 (inactive),3.1e-05 (inactive),0.00598 (inactive),-7.57% (inactive),5.71% (inactive)
Clc1ccc(Cc2nn3c(-c4ccncc4)nnc3s2)cc1,322,-5.1% (inactive),5.5% (inactive),83.3,-102% (inactive),110,-0.523 (inactive),-0.000147 (inactive),0.00382 (inactive),-1.37% (inactive),-9.67% (inactive)
Cc1cc(S(=O)(=O)n2cnc3ccccc32)c(C)cc1Cl,449,-11.9% (inactive),25.3% (inactive),78,8% (inactive),113,-0.473 (inactive),1.7e-06 (inactive),0.00564 (inactive),1.42% (inactive),14.8% (inactive)
COc1ccc(OC)c(NC(=O)CSc2nc3ccccc3c(=O)n2CCNC(C)=O)c1,497,-4.3% (inactive),10.1% (inactive),111,-17.6% (inactive),115,-0.455 (inactive),4e-05 (inactive),0.00813 (inactive),14.7% (inactive),18.6% (inactive)
CCC(=O)NC1(C(F)(F)F)C(=O)NC(C)=C1C#N (stereo not drawn),382,3.6% (inactive),11.2% (inactive),98.2,-18.8% (inactive),105,-0.445 (inactive),4.4e-05 (inactive),0.00561 (inactive),14.9% (inactive),25.3% (inactive)
O=C(O)CCc1ccc(-c2ccccc2)n1CC(=O)O,355,2.4% (inactive),-3.7% (inactive),112,-36.5% (inactive),114,-0.564 (inactive),-7.8e-05 (inactive),0.00623 (inactive),-9.35% (inactive),-25.1% (inactive)
